The target in series [1] is T1, Aldehyde dehydrogenase, mitochondrial (Homo sapiens) (UniProt P05091).
T1 sequence (whole entry): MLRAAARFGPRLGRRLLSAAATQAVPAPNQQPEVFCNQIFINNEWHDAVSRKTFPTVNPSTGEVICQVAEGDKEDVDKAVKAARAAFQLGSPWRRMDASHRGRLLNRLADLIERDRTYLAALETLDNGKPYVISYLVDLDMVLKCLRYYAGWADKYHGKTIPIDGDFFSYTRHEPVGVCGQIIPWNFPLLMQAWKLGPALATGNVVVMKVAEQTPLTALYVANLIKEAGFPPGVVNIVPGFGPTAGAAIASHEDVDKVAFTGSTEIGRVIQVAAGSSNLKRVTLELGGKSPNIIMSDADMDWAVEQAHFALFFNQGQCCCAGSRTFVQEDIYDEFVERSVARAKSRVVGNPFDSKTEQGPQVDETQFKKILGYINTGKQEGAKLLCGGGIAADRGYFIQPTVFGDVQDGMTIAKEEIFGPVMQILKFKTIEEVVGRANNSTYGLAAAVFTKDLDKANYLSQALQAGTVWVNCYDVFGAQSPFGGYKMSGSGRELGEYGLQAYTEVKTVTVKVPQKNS
Kind of series: Activation of wild type human recombinant ALDH2*1 expressed Escherichia coli BL21 cells at 10 uM relative to control.

Series [2] has as its system BL21. Description: Activation of human recombinant ALDH2*2 E487K mutant expressed Escherichia coli BL21 cells at 10 uM relative to control.
Series [3] is described as follows: Effect on alcohol dehydrogenase 1 activity at 100 uM.
The target in series [4] is T2, Aldehyde dehydrogenase X, mitochondrial (Homo sapiens) (UniProt P30837).
T2 sequence (whole entry): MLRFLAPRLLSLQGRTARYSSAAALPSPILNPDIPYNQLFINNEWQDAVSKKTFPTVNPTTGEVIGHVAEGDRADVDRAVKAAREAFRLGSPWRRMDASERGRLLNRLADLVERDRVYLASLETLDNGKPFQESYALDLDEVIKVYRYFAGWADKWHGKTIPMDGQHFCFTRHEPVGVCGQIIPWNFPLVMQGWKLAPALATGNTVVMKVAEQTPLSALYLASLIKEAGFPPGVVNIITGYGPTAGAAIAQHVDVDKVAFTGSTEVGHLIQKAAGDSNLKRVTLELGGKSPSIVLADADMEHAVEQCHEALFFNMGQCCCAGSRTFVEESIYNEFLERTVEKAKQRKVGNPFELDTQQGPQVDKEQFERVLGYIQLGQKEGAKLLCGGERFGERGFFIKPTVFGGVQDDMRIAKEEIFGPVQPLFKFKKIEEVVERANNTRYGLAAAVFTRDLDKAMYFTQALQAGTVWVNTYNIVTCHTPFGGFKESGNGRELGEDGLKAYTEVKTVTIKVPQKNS
Kind of series: Effect on human recombinant his-tagged mitochondrial ALDH5 activity expressed in Escherichia coli BL21 cells at 100 uM.

Series [5] addresses T3, Aldehyde dehydrogenase 1A1 (Homo sapiens) (UniProt P00352).
T3 sequence (whole entry): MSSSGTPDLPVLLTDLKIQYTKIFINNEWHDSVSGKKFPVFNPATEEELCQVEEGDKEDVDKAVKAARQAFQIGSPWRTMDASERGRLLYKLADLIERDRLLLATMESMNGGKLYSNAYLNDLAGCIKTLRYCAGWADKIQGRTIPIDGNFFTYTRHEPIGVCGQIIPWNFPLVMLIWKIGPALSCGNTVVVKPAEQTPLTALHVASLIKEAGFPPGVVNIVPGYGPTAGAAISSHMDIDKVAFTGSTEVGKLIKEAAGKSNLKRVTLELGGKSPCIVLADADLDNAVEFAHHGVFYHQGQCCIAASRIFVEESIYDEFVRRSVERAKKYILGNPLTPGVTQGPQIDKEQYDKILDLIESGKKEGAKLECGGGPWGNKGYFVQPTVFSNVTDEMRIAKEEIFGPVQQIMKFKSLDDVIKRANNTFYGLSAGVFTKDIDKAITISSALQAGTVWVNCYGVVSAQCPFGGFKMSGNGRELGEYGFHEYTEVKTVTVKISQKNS
Kind of series: Effect on human recombinant his-tagged cytosolic ALDH1A1 activity expressed in Escherichia coli BL21 cells at 100 uM.

In series [6] the test system is Rattus norvegicus. Description: Induction of cell-stress in Wistar rat heart assessed as JNK activation at 8.5 mg/kg after 5 mind by Western blot analysis. Format: functional, organism-based. Also on record: dose 8.5 mg/kg. In general terms: In western blotting, separated proteins are transferred to a membrane and probed.
Series [7] relates to Rattus norvegicus. Description: Reduction of cardiac damage in acute myocardial infarction Wistar rat model assessed as decrease in myocardial infarction at 8.5 mg/kg treated 5 mins before ischemia by TTC staining. The class given is functional, Myocardium. Also on record: scale not given: the % may be the effect or the level left. The essentials:
(§1)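 In vivo: 8.5 mg/kg injected into left ventricle five minutes before ischemia; 35 min ischemia then 60 min reperfusion; infarct size of left ventricular free wall expressed as percent, n=7.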

For series [8], the system named is Rattus norvegicus. Kind of series: Toxicity in Wistar rat assessed as histopathology at 6 mg/kg/day for 1 week. Format: organism-based. The note with it: in vivo, 168 h.
The target of series [9] is T1, Aldehyde dehydrogenase, mitochondrial (Homo sapiens). Description: Activation of human ALDH2 assessed as phosphorylated enzyme at 20 uM in presence of rat PKCepsilon by spectrophotometry.
In series [10] the test system is Heart. Kind of series: Ex vivo cardiac protection in Langendorff perfused Wistar rat heart assessed decrease in myocardial infarct size at 20 uM treated […] ischemia followed by 60 mins reperfusion by TTC staining. The class given is functional. Also on record: scale not given: the % may be the effect or the level left. The essentials: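 Langendorff-perfused rat hearts pretreated 10 min with 20 μM drug or vehicle, then 35 min ischemia and 60 min reperfusion. Infarct size assessed by TTC staining of cross-sectional slices; n=7 hearts per group.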

Series [11] deals with T1, Aldehyde dehydrogenase, mitochondrial (Homo sapiens). Description: Increase in wild type human recombinant ALDH2*1/*1 homotetramer activity expressed in Escherichia coli BL21 cells using wild type allele relative to basal activity. Put shortly:
(§2)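 Recombinant human ALDH2 proteins (wild type, heterozygous and homozygous mutant forms), 20μg each, assayed for enzymatic activity with 100 μM activator present; activity expressed as percent of untreated control; n=3.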

Series [12] deals with Rattus norvegicus. Description: Reduction of cardiac damage in acute myocardial infarction Wistar rat model assessed as decrease in infarct size at 8.5 mg/kg treated before left anterior descending coronary artery ligation measured after 35 mins of ischemia followed by 60 mins reperfusion by TTC staining. Also on record: scale not given: the % may be the effect or the level left. Format: functional, Myocardium. The essentials:
as §1

Series [13] has as its system BL21. Kind of series: Increase in human recombinant ALDH2*2 E487K mutant activity expressed in Escherichia coli BL21 cells. Put shortly:
as §2

Series [14] concerns Rattus norvegicus. Description: Toxicity in Wistar rat assessed as blood parameters at 6 mg/kg/day for 1 week. Format: organism-based. The note with it: in vivo, 168 h.
The target in series [15] is T1, Aldehyde dehydrogenase, mitochondrial (Homo sapiens). Description: Activation of human ALDH2 assessed as phosphorylated enzyme at 20 uM in absence of rat PKCepsilon by spectrophotometry.
For series [16], the system named is BL21. Kind of series: Increase in human recombinant ALDH2*1/*2 E487K mutant heterotetramer activity expressed in Escherichia coli BL21 cells using wild type and mutant allele. The essentials:
as §2

Series [17] has as its system Heart. Kind of series: Ex vivo cardiac protection in Langendorff perfused Wistar rat heart assessed decrease of CPK release at 20 uM treated 35 mins before ischemia followed by 60 mins reperfusion. The class given is functional. Set-up: scale not given: the % may be the effect or the level left.
In series [18] the test system is Rattus norvegicus. Kind of series: Induction of cell-stress in Wistar rat heart assessed as JNK activation at 8.5 mg/kg after ischemia followed by reperfusion by occluding left anterior descending coronary artery ligation for 35 mins by Western blot analysis. The class given is functional, organism-based. Also on record: dose 8.5 mg/kg. Put shortly:
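In vivo rat model: 8.5 mg/kg given into the left ventricle five minutes before 35 min ischemia, followed by 60 min reperfusion.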

Series [19] has as its system Rattus norvegicus. Kind of series: Cardiac protection in Wistar rat assessed as decrease in infarct size at 5 ug/min/kg for 13 hrs prolonged treatment terminated 3 hrs before ischemia. Also on record: scale not given: the % may be the effect or the level left. Format: functional.
The test system of series [20] is Heart. Kind of series: Cardiac protection in Langendorff perfused ischemic Wistar rat heart assessed as reduction of infarct size at 1 uM for 10 mins by TTC staining. Format: functional. Set-up: scale not given: the % may be the effect or the level left.
Series [21] concerns the target T4, Aldehyde dehydrogenase, mitochondrial (Rattus norvegicus) (UniProt P11884).
T4 sequence (whole entry): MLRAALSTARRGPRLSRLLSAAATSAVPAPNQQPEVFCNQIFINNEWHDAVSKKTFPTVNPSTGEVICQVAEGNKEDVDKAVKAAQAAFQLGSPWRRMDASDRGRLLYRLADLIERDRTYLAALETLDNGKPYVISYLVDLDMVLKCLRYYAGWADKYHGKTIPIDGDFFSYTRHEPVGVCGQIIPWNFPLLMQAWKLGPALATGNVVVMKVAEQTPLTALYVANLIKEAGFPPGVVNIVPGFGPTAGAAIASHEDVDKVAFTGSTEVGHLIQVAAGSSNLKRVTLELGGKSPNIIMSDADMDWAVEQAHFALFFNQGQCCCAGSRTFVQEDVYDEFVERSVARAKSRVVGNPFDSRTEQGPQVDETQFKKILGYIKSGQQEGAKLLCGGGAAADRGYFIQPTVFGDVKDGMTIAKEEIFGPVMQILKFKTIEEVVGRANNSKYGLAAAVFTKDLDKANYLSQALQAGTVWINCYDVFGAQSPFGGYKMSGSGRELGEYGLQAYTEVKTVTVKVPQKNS
Description: Induction of ALDH2 activity in langendorff perfused ischemic Wistar rat heart homogenate assessed as NADH level in per mg of protein at 1 uM after 10 mins by spectrophotometry. The class given is tissue-based. Put shortly: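 Rat hearts on a Langendorff apparatus perfused with oxygenated Krebs-Henseleit buffer containing 1μM εPKC agonist peptide for 10 min, then subjected to ischemia; ALDH activity measured in heart homogenates.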

Activity calls are given as the source filed them. The calls are words filed in the database; no cut-off is given here.

For the molecule `O=C(NCc1ccc2c(c1)OCO2)c1c(F)cccc1F`, the figures for the Activity (in series [1]; in the series with BL21 [2]) were 41% and 330%, respectively.
`O=C(NCc1ccc2c(c1)OCO2)c1c(Cl)cccc1Cl`: the result (in series [3]; in series [4]; in series [5]; in the series with Rattus norvegicus [6]; with Rattus norvegicus [18]) was inactive. Further, the Activity is 65% in series [1]; 60% in the series with Rattus norvegicus [7]; “Non-toxic” in the series on Rattus norvegicus [8]; 100% in [9]; 900% in the series on BL21 [2]; 26% in the series on Heart [10]. Also, the Activity in the series with Rattus norvegicus [12] is 43%; in the series with Rattus norvegicus [14], “Non-toxic”; in series [15], 90%; with Heart [17] it was 24%. Moreover, the fold change (FC) stood at 2.1 in [11], 11 in the series with BL21 [13] and 2.2 with BL21 [16].
Turning to `O=[N+]([O-])OCC(CO[N+](=O)[O-])O[N+](=O)[O-]` [NITROGLYCERIN], in the series with Rattus norvegicus [19], the Activity worked out at 33%.
`O=C(NCc1ccc2c(c1)OCO2)c1ccccc1Br`: the Activity in [1] was 56%; in the series with BL21 [2], 550%.
As to H-HDAPIGYD-OH, the Activity was 23% in the series with Heart [20] and 3.2 µmol/min in series [21].

The values are drawn from ChEMBL document CHEMBL1152868, “Activation of aldehyde dehydrogenase-2 reduces ischemic damage to the heart” (Science, 2008).
